# In ChEMBL document CHEMBL2311539, “3,6-Diamino-4-(2-halophenyl)-2-benzoylthieno[2,3-b]pyridine-5-carbonitriles are selective inhibitors of Plasmodium falciparum glycogen synthase kinase-3” (J Med Chem, 2013):
# What was measured:
# [1] = target: T1, Serine/threonine-protein kinase BRSK2 (Homo sapiens) (UniProt Q8IWQ3); assay: Inhibition of BRSK2 (unknown origin) at 10 uM
# T1 sequence (whole entry): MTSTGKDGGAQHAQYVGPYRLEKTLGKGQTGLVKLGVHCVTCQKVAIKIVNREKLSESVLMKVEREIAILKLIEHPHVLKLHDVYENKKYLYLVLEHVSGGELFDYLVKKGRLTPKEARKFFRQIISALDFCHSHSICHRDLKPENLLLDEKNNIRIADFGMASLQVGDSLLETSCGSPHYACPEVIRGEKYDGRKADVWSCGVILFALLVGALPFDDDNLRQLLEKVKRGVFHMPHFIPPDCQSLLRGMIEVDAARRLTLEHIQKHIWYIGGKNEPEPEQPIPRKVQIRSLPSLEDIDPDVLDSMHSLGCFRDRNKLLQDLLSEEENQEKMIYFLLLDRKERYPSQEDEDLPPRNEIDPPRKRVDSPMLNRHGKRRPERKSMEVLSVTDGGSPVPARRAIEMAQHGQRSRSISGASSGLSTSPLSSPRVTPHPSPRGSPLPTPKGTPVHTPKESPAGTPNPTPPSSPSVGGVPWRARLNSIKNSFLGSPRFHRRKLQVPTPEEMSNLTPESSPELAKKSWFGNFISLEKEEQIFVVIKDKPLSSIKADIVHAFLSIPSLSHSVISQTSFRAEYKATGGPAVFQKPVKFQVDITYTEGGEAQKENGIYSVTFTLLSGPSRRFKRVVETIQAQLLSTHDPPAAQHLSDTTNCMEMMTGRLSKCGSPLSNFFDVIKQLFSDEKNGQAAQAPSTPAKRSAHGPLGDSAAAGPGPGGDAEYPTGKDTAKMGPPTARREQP
# In short: (§1)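 Dundee human kinase selectivity panel (77 kinases); test compound at 1 and 10 μM, percentage kinase inhibition recorded.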
# [2] = target: Serine/threonine-protein kinase Chk2 (Homo sapiens) (UniProt O96017); assay: Inhibition of CHK2 (unknown origin) at 10 uM; in short: as §1
# [3] = Inhibition of Toxoplasma gondii recombinant His6-tagged GSK-3 expressed in Escherichia coli using GS-1 peptide as substrate after 30 mins by scintillation counting analysis in presence of gamma-33P-ATP; type: cell-free
# In short: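 His6-tagged recombinant GSK-3 expressed in E. coli (TOP10/pBAD-Thio-TOPO for P. falciparum and T. gondii, arabinose-induced; BL21(DE3)-pRARE2/pET15 for C. parvum, IPTG at 15 °C), Ni-NTA purified. Assayed with 40 μM GS-1 phosphopeptide, 15 μM γ-33P-ATP in pH 7.5 Tris buffer with MgCl2, EGTA, DTT, heparin, BSA; 30 min, 30 °C; P81 paper, phosphoric acid washes, scintillation counting. DMSO controls; dose-response IC50, triplicate points.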
# [4] = target: Calcium/calmodulin-dependent protein kinase type 1 (Homo sapiens) (UniProt Q14012); assay: Inhibition of CAMK1 (unknown origin) at 10 uM; in short: as §1
# [5] = Inhibition of pig GSK-3 by radiometric protein kinase assay; parameters: species or system Sus scrofa
# In short: (§2)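 Native affinity-purified porcine GSK-3 in the radiometric assay: 40 μM GS-1 peptide, 15 μM γ-33P-ATP, pH 7.5 Tris/MgCl2/EGTA/DTT/heparin/BSA buffer, 30 min at 30 °C, P81 filter binding and scintillation counting. IC50 from dose-response curves with triplicate points; top concentration 10 or 100 μM.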
# [6] = target: Glycogen synthase kinase-3 (Sus scrofa, UniProt B2LUN4+I6LNT8); assay: Inhibition of pig GSK-3alpha/beta; in short: as §2
# [7] = target: Mitogen-activated protein kinase 11 (Homo sapiens) (UniProt Q15759); assay: Inhibition of P38beta MAPK (unknown origin) at 10 uM; in short: as §1
# [8] = target: Dual specificity mitogen-activated protein kinase kinase 1 (Homo sapiens) (UniProt Q02750); assay: Inhibition of MKK1 (unknown origin) at 10 uM; in short: as §1
# [9] = Inhibition of Trypanosoma brucei GSK-3
# Calcium/calmodulin-dependent protein kinase type 1 (Homo sapiens), sequence (Q14012 whole entry, looked up): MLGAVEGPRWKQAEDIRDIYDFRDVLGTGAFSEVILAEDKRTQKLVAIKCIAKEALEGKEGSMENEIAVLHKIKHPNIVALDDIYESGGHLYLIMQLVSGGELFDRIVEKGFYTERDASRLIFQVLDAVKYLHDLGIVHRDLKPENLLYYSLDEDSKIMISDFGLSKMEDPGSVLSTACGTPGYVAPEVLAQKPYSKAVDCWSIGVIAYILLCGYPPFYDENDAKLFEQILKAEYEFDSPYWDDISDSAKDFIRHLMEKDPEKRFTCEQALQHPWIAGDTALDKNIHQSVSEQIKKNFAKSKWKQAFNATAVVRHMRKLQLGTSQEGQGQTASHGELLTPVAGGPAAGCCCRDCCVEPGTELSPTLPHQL
# Serine/threonine-protein kinase Chk2 (Homo sapiens), sequence (O96017 whole entry): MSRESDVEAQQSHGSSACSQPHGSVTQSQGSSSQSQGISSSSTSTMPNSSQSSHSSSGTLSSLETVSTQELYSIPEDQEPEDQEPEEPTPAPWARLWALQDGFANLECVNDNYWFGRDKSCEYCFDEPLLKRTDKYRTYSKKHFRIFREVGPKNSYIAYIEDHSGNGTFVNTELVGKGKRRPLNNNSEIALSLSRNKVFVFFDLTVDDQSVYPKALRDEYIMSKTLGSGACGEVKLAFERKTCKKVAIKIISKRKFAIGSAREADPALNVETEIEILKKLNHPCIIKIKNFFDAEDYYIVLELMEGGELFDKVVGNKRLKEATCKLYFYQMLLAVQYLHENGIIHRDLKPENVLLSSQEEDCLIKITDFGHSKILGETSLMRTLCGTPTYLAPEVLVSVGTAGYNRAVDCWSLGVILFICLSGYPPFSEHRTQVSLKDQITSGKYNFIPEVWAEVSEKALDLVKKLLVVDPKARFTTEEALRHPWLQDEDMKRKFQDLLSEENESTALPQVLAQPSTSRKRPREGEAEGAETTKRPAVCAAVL
# Dual specificity mitogen-activated protein kinase kinase 1 (Homo sapiens), sequence (Q02750 whole entry): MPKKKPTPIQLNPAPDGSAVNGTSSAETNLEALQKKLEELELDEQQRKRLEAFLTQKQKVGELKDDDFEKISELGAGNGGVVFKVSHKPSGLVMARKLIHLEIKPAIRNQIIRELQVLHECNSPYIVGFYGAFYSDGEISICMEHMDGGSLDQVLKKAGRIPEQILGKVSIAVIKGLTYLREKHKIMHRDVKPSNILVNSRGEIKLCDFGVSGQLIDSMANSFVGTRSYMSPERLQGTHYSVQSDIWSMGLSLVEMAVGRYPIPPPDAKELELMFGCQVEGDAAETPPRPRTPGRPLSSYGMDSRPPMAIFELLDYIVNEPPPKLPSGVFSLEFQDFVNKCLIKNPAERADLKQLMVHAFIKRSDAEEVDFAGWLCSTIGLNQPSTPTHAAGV
# Mitogen-activated protein kinase 11 (Homo sapiens), sequence (Q15759 whole entry): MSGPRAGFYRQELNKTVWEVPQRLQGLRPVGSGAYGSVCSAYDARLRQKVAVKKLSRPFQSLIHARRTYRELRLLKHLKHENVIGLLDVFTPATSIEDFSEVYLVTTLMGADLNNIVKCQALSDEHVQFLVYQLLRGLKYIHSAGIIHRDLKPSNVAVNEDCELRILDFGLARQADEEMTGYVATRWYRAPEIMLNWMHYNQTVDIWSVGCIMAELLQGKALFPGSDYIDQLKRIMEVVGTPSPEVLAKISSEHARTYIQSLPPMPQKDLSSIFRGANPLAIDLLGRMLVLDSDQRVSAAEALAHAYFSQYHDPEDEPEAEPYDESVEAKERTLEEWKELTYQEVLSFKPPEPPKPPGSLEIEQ
smiles,measurement,setting,value
N#Cc1c(N)nc2sc(C(=O)c3cccc(Cl)c3)c(N)c2c1-c1ccccc1Cl,inhibition,[1],> 50%
same,inhibition,[2],> 50%
same,IC50,[3],> 100 µM
same,inhibition,[4],> 50%
same,IC50,[5],> 10 µM
same,IC50,[6],> 10 µM
same,inhibition,[7],> 50%
same,inhibition,[8],> 50%
same,IC50,[9],> 100 µM
